Results from ChEMBL document CHEMBL1800043, “(-)-Duryne and its homologues, cytotoxic acetylenes from a marine Sponge Petrosia sp” (J Nat Prod, 2011).

Each compound was assayed on HeLa (assay: Cytotoxicity against human HeLa cells after 72 hrs by MTT assay).
Assay type: functional, cell-based
Method in brief: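 HeLa cells grown in DMEM with 10% FBS, 2 μg/mL gentamycin and 2 μg/mL antibiotic-antimycotic at 37 °C under 5% CO2. Seeded at 1 × 10^4 cells/mL and preincubated 24 h. Sample added, then incubated 72 h. MTT (1 mg/mL saline) added for 3 h. Supernatant discarded, formazan dissolved in DMSO, absorbance read for IC50. Adriamycin was the positive control.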

Row | SMILES | IC50
1 | C#C[C@H](O)/C=C/CCCCCCCCC/C=C\CCCCCCCCC/C=C/[C@@H](O)C#C | 0.5 µM
2 | C#C[C@H](O)/C=C/CCCCCCCCC/C=C\CCCCCCCCCCC/C=C/[C@@H](O)C#C | 0.26 µM
3 | C#C[C@H](O)/C=C/CCCCC/C=C\CCCC/C=C\CCCCCCCCC/C=C/[C@@H](O)C#C | 0.26 µM
4 | C#C[C@H](O)/C=C/CCCCCCC/C=C\CCCC/C=C\CCCCCCCCC/C=C/[C@@H](O)C#C | 0.1 µM
5 | C#C[C@H](O)/C=C/CCCCCCCCC/C=C\CCCC/C=C\CCCCCCCCC/C=C/[C@@H](O)C#C | 0.08 µM
6 | C#C/C=C\[C@@H](O)CCCCCCCCCCC/C=C\CCCCCCCCC/C=C/[C@@H](O)C#C | 0.34 µM
7 | COc1cccc2c1C(=O)c1c(O)c3c(c(O)c1C2=O)C[C@@](O)(C(=O)CO)C[C@@H]3O[C@H]1C[C@H](N)[C@H](O)[C@H](C)O1 [DOXORUBICIN] | 1.64 µM
